Shown are actives, neighbours in structure and some others; about 2.9% of the full set was active somewhere.
ATG4B inhibitor = ATG4B (human) cysteine protease inhibition. actives 0.51% (n = 340,000). inhibition, % at 8.33 µM. Q9Y4P1. ATG4B cleavage of LC3-PLA2, NBD-HPC fluorescence, 1 h. AID 504462; in the data active means inhibition above about 40%
TCR-CD3 inh = blocks the human TCR-CD3 interaction | inhibition, % at 9.4 µM | actives 0.37% (n = 360,000) | TAMRA-labeled TCR probe fluorescence, biochemical; in the data active means inhibition above about 19%;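 further: recombinant mutant TCR 2C K166C tagged with TAMRA read by polarization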
HTRA1 inhibitor = blocks human HTRA1 serine peptidase | recombinant HTRA1, FP-rhodamine activity-based probe, fluorescence polarization | actives 0.5% (n = 340,000) | AID 504803 | inhibition, % at 5.96 µM; in the data active means inhibition above about 36%
Target sequence (Q92743 whole entry, looked up): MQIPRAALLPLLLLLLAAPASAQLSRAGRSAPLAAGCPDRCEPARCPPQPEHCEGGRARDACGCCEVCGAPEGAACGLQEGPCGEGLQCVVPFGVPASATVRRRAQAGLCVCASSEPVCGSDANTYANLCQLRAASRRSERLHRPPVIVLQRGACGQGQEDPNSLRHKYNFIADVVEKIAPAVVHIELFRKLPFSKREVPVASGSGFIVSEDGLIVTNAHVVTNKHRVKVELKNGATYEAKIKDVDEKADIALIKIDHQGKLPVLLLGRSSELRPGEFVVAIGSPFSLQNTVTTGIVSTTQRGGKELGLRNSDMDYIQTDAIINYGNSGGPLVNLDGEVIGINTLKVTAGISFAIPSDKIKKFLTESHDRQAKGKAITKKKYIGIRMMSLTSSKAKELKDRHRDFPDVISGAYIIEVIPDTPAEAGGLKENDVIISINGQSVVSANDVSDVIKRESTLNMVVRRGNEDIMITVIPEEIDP
ABHD4 inh = inhibitors of mouse ABHD4; inhibition, % at 8.92 µM; actives 0.54% (n = 370,000); AID 720543; purified mABHD4, FP-Rh probe fluorescence polarization; Q8VD66;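 active means inhibition exceeding the mean over every tested compound plus 3 SD, cut at about 30% in these data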
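Material: mouse ABHD4 enzyme, wild type; Benchmarks: S159A mutant high control, sample median low control; Buffer or medium: HEPES pH 7.0, NaCl, Pluronic buffer; Signal: fluorescence polarization; Read-out: percent inhibition of probe binding, normalized to plate controls; Timing: pre-incubation 45 min, probe exposure 60 min, at 25 °C; Dosing: 8.92 µM, single dose.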
PRMT1 FP inh = PRMT1 (human) inhibition, primary screen | recombinant PRMT1, activity-based probe fluorescence polarization | inhibition, % at 2.79 µM | actives 1.3% (n = 370,000) | AID 652257;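 active means inhibition above about 21% made by adding two undisclosed values, limit read from the data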
SIAE inh = blocks human sialic acid acetylesterase; Q9HAT2; SIAE FP-Rh probe binding, fluorescence polarization; inhibition, % at 9.66 µM; actives 0.69% (n = 370,000); AID 1053197;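 active means inhibition above a cutoff: mean of compounds within the control limits plus 3 SD of those, cut at about 17% in these data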
Hits are given with their value.

Results for Cc1ccc(S(=O)(=O)N(C)c2ccc(OCC(=O)Nc3nc4c(ccc5ccccc54)s3)cc2)cc1 ?
ATG4B inhibitor: inactive; TCR-CD3 inh: inactive; HTRA1 inhibitor: inactive; ABHD4 inh: inactive; PRMT1 FP inh: inactive; SIAE inh: inactive

Results for COc1ccc(-c2cn(-c3ccccc3)c(=S)[nH]2)cc1OC ?
ATG4B inhibitor: inactive; TCR-CD3 inh: inactive; HTRA1 inhibitor: inactive; ABHD4 inh: inactive; PRMT1 FP inh: 23; SIAE inh: inactive

Results for O=C(NC1CCCCN(Cc2cccc(C(F)(F)F)c2)C1=O)c1c(F)cccc1F (centres undefined) ?
ABHD4 inh: inactive; PRMT1 FP inh: inactive; SIAE inh: inactive

How did COC(=O)C[C@@H]1CC[C@H]2[C@@H](COc3ccc(NC(=O)Nc4ccccc4Cl)cc3C(=O)N2C)O1 do in these assays?
ABHD4 inh: inactive; PRMT1 FP inh: inactive; SIAE inh: inactive

How did CC(OC(=O)c1ccc(NC(=O)CC#N)cc1)C(=O)Nc1ccc(Oc2ccccc2)cc1 (centres undefined) do in these assays?
TCR-CD3 inh: 35.3; HTRA1 inhibitor: inactive; ABHD4 inh: inactive; PRMT1 FP inh: inactive; SIAE inh: inactive

How did O=C1N(Cc2ccccc2)c2ccccc2C12CCCc1sc(CCc3ccccc3)nc12 (centres undefined) do in these assays?
ABHD4 inh: inactive; PRMT1 FP inh: inactive; SIAE inh: inactive

Results for Cc1ccc(S(=O)(=O)N2CCOCC2)cc1NC(=O)CSc1nc(N)cc(=O)[nH]1 ?
ATG4B inhibitor: inactive; TCR-CD3 inh: inactive; HTRA1 inhibitor: inactive; ABHD4 inh: inactive; PRMT1 FP inh: 22.7; SIAE inh: inactive

Results for CCOC(=O)Oc1ccc2c(=O)c(Oc3cccc(C)c3)coc2c1 ?
ATG4B inhibitor: inactive; TCR-CD3 inh: inactive; HTRA1 inhibitor: 51; ABHD4 inh: inactive; PRMT1 FP inh: inactive; SIAE inh: inactive

What do the screens show for `Oc1c(Br)cc(C=Nc2ccc3nc(-c4ccccc4)[nH]c3c2)c(O)c1Br`?
ATG4B inhibitor: inactive; TCR-CD3 inh: inactive; ABHD4 inh: 30.9; PRMT1 FP inh: inactive; SIAE inh: 17.8

What do the screens show for `COC(=O)c1ccc2c(=O)n(Cc3ccco3)c(SCC(=O)Nc3ccc(C)c(Cl)c3)nc2c1`?
ATG4B inhibitor: inactive; TCR-CD3 inh: inactive; HTRA1 inhibitor: inactive; ABHD4 inh: inactive; PRMT1 FP inh: inactive; SIAE inh: inactive

How did COC(=O)[C@H]1C[C@@]2(N3CCCCC3)c3ccccc3N[C@H]2N1S(=O)(=O)c1ccc(C)cc1 do in these assays?
ABHD4 inh: inactive; PRMT1 FP inh: inactive; SIAE inh: inactive

How did CSc1nc(=S)c2[nH]c(=S)[nH]c2[nH]1 do in these assays?
ATG4B inhibitor: inactive; TCR-CD3 inh: inactive; HTRA1 inhibitor: inactive; ABHD4 inh: inactive; PRMT1 FP inh: 87.8; SIAE inh: inactive

How did CN(C)CCCN1c2ccc([N+](=O)[O-])cc2CCc2cc([N+](=O)[O-])ccc21 do in these assays?
ATG4B inhibitor: inactive; TCR-CD3 inh: inactive; HTRA1 inhibitor: inactive; ABHD4 inh: inactive; PRMT1 FP inh: 22; SIAE inh: inactive

Results for CN(C)Cc1c(O)ccc2c(=O)c(-c3ccc(Cl)cc3)coc12 ?
ATG4B inhibitor: inactive; TCR-CD3 inh: inactive; HTRA1 inhibitor: inactive; ABHD4 inh: inactive; PRMT1 FP inh: inactive; SIAE inh: inactive

What do the screens show for `CC(C)[C@@H](NC(=O)OC(C)(C)C)c1cc(C(=O)c2c(-c3ccccc3)[nH]c3ccccc23)c(N)s1`?
TCR-CD3 inh: inactive; ABHD4 inh: inactive; PRMT1 FP inh: 23.1; SIAE inh: inactive

Results for CCN(CC)C(=O)CC[C@H]1CC[C@]2(CCCN(Cc3ccccc3)C2)O1 ?
ABHD4 inh: inactive; PRMT1 FP inh: inactive; SIAE inh: inactive

What do the screens show for `CCOC(=O)[C@]12CCCC3=C1N(CCC3)C(=O)[C@@H](CC(=O)NCCCOC)C2`?
ABHD4 inh: inactive; PRMT1 FP inh: inactive; SIAE inh: inactive

Results for N#CC(c1ccc(Cl)cc1)c1ccc2c(C(F)(F)F)cc(C(F)(F)F)nc2n1 (centres undefined) ?
ATG4B inhibitor: inactive; TCR-CD3 inh: inactive; HTRA1 inhibitor: inactive; ABHD4 inh: inactive; PRMT1 FP inh: inactive; SIAE inh: 22.8
